Activity calls are given as the source filed them. The rule behind the calls is not given here.
How the values were obtained:
[1] = Permeability across MDCK cells; type: ADME, cell-based, Canis lupus familiaris; conditions: dog, read-out: permeability
Method in brief: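 Measured across a confluent MDCK cell monolayer; apparent permeability is reported together with the efflux ratio.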

[2] = Plasma protein binding in human; type: ADME, cell-free; conditions: read-out: PPB (converted)
[3] = target: Tyrosine-protein kinase ABL1 (Homo sapiens) (UniProt P00519); assay: Inhibition of partial length human ABL1 phosphorylation expressed in mammalian system at 1 uM
Method in brief: (§1)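 Single-point screen within a 97-kinase profiling panel, with the test compound at 1 µM.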

[4] = target: Activin receptor type-1B (Homo sapiens) (UniProt P36896); assay: Inhibition of partial length human ACVR1B expressed in bacterial system at 1 uM; method in brief: as §1
[5] = target: RAC-beta serine/threonine-protein kinase (Homo sapiens) (UniProt P31751); assay: Inhibition of partial length human AKT2 expressed in bacterial system at 1 uM; method in brief: as §1
[6] = target: Aurora kinase B (Homo sapiens) (UniProt Q96GD4); assay: Inhibition of partial length human Aurora B expressed in mammalian system at 1 uM; method in brief: as §1
Homo sapiens = organism: Homo sapiens; assay: Inhibition of partial length human CDK11 expressed in bacterial system at 1 uM
Method in brief: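 Single-concentration screen within a 97-kinase profiling panel (KinomeEdge), with the compound tested at one fixed concentration across all panel kinases.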

[7] = target: Cyclin-dependent kinase 2 (Homo sapiens) (UniProt P24941); assay: Inhibition of partial length human CDK2 expressed in bacterial system at 1 uM; method in brief: as §1
[8] = target: Cyclin-dependent kinase 7 (Homo sapiens) (UniProt P50613); assay: Inhibition of partial length human CDK7 expressed in mammalian system at 1 uM; method in brief: as §1
[9] = target: Serine/threonine-protein kinase Chk1 (Homo sapiens) (UniProt O14757); assay: Inhibition of partial length human CHEK1 expressed in bacterial system at 1 uM; method in brief: as §1
[10] = target: Casein kinase I isoform delta (Homo sapiens) (UniProt P48730); assay: Inhibition of partial length human CSNK1D expressed in bacterial system at 1 uM; method in brief: as §1
[11] = target: Ephrin type-A receptor 2 (Homo sapiens) (UniProt P29317); assay: Inhibition of partial length human EPHA2 expressed in bacterial system at 1 uM; method in brief: as §1
[12] = target: Receptor-type tyrosine-protein kinase FLT3 (Homo sapiens) (UniProt P36888); assay: Inhibition of partial length human FLT3 expressed in bacterial system at 1 uM; method in brief: as §1
[13] = target: Insulin receptor (Homo sapiens) (UniProt P06213); assay: Inhibition of partial length human INSR expressed in mammalian system at 1 uM; method in brief: as §1
[14] = target: Tyrosine-protein kinase JAK3 (Homo sapiens) (UniProt P52333); assay: Inhibition of partial length human JAK3 JH1 catalytic domain expressed in mammalian system at 1 uM; method in brief: as §1
[15] = target: Mitogen-activated protein kinase 9 (Homo sapiens) (UniProt P45984); assay: Inhibition of partial length human JNK2 expressed in mammalian system at 1 uM; method in brief: as §1
[16] = target: Mast/stem cell growth factor receptor Kit (Homo sapiens) (UniProt P10721); assay: Inhibition of partial length human KIT expressed in bacterial system at 1 uM
Method in brief: (§2)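 Single-concentration screen at 1 µM test concentration, run as part of a commercial binding/activity profiling panel covering 97 kinases.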

[17] = system: Mast/stem cell growth factor receptor Kit (Homo sapiens), P10721 [D816V]; assay: Inhibition of partial length human KIT D816V mutant expressed in bacterial system at 1 uM; method in brief: as §2
[18] = system: Mast/stem cell growth factor receptor Kit (Homo sapiens), P10721 [V559D,T670I]; assay: Inhibition of partial length human KIT V559D/T670I double mutant expressed in bacterial system at 1 uM; method in brief: as §2
[19] = target: MAP kinase-activated protein kinase 2 (Homo sapiens) (UniProt P49137); assay: Inhibition of partial length human MAPKAPK2 expressed in bacterial system at 1 uM; method in brief: as §1
[20] = target: Mitogen-activated protein kinase kinase kinase 9 (Homo sapiens) (UniProt P80192); assay: Inhibition of partial length human MLK1 expressed in bacterial system at 1 uM
Method in brief: (§3)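 Single-concentration screen across a panel of 97 kinases, with the test compound at 1 uM.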

[21] = target: Mitogen-activated protein kinase 14 (Homo sapiens) (UniProt Q16539); assay: Inhibition of partial length human p38alpha expressed in bacterial system at 1 uM; method in brief: as §3
[22] = target: Cyclin-dependent kinase 16 (Homo sapiens) (UniProt Q00536); assay: Inhibition of partial length human PCTK1 expressed in mammalian system at 1 uM; method in brief: as §3
[23] = target: Platelet-derived growth factor receptor beta (Homo sapiens) (UniProt P09619); assay: Inhibition of partial length human PDGFRbeta expressed in bacterial system at 1 uM; method in brief: as §3
[24] = target: Phosphatidylinositol 4-phosphate 3-kinase C2 domain-containing subunit beta (Homo sapiens) (UniProt O00750); assay: Inhibition of partial length human PIK3C2beta expressed in mammalian system at 1 uM; method in brief: as §3
[25] = target: Phosphatidylinositol 4,5-bisphosphate 3-kinase catalytic subunit gamma isoform (Homo sapiens) (UniProt P48736); assay: Inhibition of partial length human PIK3Cgamma expressed in mammalian system at 1 uM; method in brief: as §3
[26] = target: Serine/threonine-protein kinase PLK1 (Homo sapiens) (UniProt P53350); assay: Inhibition of partial length human PLK1 expressed in mammalian system at 1 uM; method in brief: as §3
[27] = target: SRSF protein kinase 3 (Homo sapiens) (UniProt Q9UPE1); assay: Inhibition of partial length human SRPK3 expressed in bacterial system at 1 uM; method in brief: as §3
[28] = target: Serine/threonine-protein kinase ULK2 (Homo sapiens) (UniProt Q8IYT8); assay: Inhibition of partial length human ULK2 expressed in mammalian system at 1 uM; method in brief: as §3
[29] = target: Serine/threonine-protein kinase 32C (Homo sapiens) (UniProt Q86UX6); assay: Inhibition of partial length human YANK3 expressed in bacterial system at 1 uM; method in brief: as §3
[30] = Half life in human plasma; type: ADME, cell-free
Method in brief: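 Plasma stability was measured in human and rat plasma, with half-life reported in hours.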

[31] = Cytotoxicity against human 293T cells assessed as change in phenotypic response measured after prolonged treatment; type: cell-based; conditions: hek-293t
HeLa [32] = assay: Antiproliferative activity against human HeLa cells assessed as change in phenotypic response measured after prolonged treatment; type: functional, cell-based
U2OS = assay: Antiproliferative activity against human U2OS cells assessed as change in phenotypic response measured after prolonged treatment; type: functional, cell-based
A549 = assay: Antiproliferative activity against human A549 cells assessed as change in phenotypic response up to 50 uM; type: functional, cell-based
[33] = Cytotoxicity against human 293T cells assessed as change in phenotypic response up to 50 uM; type: cell-based; conditions: hek-293t
HeLa [34] = assay: Antiproliferative activity against human HeLa cells assessed as change in phenotypic response up to 50 uM; type: functional, cell-based
MDA-MB-231 = assay: Antiproliferative activity against human MDA-MB-231 cells assessed as change in phenotypic response up to 50 uM; type: functional, cell-based
HCT-116 = assay: Antiproliferative activity against human HCT116 cells assessed as change in phenotypic response up to 50 uM; type: functional, cell-based
UOK 262 = assay: Antiproliferative activity against human UOK 262 cells assessed as change in phenotypic response measured after prolonged treatment; type: functional, cell-based
NCI-H358 = assay: Antiproliferative activity against human NCI-H358 cells assessed as change in phenotypic response up to 50 uM; type: functional, cell-based

Sequence of Aurora kinase B (Homo sapiens) (Q96GD4 whole entry): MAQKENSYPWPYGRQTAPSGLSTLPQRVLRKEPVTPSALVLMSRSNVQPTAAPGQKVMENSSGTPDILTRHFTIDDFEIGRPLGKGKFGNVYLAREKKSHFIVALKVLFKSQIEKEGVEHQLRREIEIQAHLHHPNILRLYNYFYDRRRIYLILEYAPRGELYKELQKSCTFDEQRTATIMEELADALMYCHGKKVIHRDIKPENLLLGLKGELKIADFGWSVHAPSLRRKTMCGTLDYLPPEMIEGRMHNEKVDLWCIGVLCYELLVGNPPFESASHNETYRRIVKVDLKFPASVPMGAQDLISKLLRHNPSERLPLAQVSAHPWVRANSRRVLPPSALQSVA
Sequence of Receptor-type tyrosine-protein kinase FLT3 (Homo sapiens) (P36888 whole entry): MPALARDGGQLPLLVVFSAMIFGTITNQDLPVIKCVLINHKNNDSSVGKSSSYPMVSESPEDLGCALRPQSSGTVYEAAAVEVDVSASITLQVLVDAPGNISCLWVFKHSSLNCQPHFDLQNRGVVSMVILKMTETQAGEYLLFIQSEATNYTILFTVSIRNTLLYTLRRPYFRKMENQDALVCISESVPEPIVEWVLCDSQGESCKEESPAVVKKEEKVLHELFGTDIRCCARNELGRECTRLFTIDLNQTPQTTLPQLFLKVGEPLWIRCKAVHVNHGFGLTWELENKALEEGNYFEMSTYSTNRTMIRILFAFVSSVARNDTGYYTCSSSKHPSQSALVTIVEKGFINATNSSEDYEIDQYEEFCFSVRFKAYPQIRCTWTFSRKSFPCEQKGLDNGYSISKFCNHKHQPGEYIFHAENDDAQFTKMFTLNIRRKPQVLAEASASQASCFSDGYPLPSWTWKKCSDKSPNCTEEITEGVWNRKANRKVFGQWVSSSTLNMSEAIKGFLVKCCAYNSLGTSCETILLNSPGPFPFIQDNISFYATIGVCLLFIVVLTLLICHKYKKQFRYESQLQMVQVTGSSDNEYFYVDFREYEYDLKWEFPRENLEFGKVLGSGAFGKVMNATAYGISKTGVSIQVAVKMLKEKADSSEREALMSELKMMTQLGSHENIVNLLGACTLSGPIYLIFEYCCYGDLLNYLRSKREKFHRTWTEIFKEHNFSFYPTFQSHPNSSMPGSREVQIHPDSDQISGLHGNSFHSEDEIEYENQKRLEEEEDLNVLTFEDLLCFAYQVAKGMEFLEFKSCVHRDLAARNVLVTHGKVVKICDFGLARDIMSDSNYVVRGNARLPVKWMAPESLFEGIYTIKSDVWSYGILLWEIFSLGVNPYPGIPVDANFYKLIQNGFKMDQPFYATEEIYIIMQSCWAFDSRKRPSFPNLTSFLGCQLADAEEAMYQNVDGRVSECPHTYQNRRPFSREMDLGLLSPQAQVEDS
Sequence of RAC-beta serine/threonine-protein kinase (Homo sapiens) (P31751 whole entry): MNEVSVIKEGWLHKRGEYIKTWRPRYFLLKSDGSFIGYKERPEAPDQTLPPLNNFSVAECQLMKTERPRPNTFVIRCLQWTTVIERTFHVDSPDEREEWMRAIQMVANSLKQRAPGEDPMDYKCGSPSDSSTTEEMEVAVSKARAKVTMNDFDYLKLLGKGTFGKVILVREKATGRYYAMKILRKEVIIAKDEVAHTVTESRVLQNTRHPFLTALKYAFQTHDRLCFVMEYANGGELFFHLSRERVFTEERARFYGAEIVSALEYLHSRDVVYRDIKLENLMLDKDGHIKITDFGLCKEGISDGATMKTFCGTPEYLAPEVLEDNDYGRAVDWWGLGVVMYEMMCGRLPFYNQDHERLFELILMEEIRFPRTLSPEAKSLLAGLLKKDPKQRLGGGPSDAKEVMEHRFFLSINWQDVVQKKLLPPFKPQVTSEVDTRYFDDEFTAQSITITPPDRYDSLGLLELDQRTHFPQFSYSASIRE
Sequence of Cyclin-dependent kinase 16 (Homo sapiens) (Q00536 whole entry): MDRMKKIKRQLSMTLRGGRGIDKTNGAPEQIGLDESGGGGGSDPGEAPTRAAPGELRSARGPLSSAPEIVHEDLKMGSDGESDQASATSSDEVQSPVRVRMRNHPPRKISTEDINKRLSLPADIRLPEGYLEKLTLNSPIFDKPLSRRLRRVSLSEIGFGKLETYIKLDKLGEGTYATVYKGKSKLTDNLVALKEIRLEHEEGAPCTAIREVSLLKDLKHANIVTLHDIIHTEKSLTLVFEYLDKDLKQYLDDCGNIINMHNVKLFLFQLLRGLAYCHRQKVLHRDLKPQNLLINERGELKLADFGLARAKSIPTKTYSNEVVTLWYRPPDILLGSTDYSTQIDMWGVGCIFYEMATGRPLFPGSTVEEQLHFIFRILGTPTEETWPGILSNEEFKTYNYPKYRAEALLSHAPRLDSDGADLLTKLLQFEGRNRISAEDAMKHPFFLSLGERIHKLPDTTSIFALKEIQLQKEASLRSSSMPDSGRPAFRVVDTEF
Sequence of Insulin receptor (Homo sapiens) (P06213 28-758 limits assumed): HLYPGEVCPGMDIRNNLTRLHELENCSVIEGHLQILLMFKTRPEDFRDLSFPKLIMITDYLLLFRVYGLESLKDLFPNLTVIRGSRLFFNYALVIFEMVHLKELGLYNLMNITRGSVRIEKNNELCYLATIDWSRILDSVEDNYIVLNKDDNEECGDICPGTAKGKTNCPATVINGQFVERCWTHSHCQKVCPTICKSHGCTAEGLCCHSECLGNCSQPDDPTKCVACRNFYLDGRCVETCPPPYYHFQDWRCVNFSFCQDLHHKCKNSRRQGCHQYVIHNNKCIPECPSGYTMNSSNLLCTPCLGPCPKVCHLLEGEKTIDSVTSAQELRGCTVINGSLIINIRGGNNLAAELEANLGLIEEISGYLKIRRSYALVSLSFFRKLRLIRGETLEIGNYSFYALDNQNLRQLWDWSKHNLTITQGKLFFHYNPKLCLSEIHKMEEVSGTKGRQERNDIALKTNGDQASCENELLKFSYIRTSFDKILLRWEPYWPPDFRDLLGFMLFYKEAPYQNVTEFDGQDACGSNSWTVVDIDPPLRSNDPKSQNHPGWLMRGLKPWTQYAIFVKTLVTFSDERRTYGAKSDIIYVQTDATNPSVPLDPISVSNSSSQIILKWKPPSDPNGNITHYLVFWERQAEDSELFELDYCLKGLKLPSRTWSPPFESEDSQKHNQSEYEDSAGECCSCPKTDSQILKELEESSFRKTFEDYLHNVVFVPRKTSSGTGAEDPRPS
Sequence of Insulin receptor (Homo sapiens) (P06213 763-1382 limits assumed): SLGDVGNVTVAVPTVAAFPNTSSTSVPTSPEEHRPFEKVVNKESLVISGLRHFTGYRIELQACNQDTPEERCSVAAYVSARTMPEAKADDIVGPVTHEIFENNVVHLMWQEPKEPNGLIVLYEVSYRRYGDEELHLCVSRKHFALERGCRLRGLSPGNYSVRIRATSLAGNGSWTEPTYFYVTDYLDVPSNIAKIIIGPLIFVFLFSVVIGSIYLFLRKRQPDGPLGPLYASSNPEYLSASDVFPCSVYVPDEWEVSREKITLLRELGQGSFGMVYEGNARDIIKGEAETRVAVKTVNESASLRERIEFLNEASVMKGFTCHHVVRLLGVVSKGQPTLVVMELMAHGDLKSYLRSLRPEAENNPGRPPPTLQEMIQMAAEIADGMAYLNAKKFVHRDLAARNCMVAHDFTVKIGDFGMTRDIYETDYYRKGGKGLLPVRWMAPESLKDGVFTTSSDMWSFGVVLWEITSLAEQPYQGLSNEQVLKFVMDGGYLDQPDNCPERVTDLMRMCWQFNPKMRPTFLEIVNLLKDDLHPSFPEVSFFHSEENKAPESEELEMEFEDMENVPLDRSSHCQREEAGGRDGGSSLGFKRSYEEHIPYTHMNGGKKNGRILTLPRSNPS
Sequence of Tyrosine-protein kinase JAK3 (Homo sapiens) (P52333 whole entry, the tested form may be a part): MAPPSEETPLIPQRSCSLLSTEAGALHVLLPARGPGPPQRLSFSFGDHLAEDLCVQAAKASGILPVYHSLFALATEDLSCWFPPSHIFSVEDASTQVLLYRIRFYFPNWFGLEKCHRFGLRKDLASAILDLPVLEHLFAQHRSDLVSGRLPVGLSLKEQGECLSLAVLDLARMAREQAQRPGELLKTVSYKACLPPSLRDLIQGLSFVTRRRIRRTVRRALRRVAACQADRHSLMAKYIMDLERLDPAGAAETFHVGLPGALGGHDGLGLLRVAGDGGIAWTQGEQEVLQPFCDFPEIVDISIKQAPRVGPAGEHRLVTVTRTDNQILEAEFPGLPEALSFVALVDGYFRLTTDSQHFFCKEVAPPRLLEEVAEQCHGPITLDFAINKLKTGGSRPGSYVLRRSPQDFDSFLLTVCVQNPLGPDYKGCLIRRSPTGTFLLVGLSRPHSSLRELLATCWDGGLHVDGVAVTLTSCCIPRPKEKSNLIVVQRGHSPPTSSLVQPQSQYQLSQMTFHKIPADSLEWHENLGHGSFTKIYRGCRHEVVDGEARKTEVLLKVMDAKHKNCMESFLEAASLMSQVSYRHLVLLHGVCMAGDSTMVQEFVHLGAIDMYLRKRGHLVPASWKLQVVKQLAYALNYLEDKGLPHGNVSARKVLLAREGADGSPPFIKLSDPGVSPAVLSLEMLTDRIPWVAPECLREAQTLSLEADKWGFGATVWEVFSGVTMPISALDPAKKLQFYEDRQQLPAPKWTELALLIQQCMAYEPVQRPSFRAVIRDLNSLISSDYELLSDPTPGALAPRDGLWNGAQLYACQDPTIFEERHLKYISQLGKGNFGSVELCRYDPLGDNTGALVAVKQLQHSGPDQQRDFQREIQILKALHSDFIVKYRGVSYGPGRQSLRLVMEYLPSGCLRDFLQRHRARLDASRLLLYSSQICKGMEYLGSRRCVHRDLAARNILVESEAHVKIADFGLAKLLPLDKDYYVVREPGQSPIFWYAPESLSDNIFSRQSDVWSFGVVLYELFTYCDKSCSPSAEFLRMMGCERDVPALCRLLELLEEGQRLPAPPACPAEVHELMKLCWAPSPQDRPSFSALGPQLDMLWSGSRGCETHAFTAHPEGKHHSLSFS

SMILES: Cc1cnc(N)nc1OCC(C)(C)CO
- Papp [1]: 32 ×10⁻⁶ cm/s
- fraction unbound [2]: 0.46
- inhibition [3]: inactive
- inhibition [4]: inactive
- inhibition [5]: inactive
- inhibition [6]: inactive
- inhibition (Homo sapiens): inactive
- inhibition [7]: inactive
- inhibition [8]: inactive
- inhibition [9]: inactive
- inhibition [10]: inactive
- inhibition [11]: inactive
- inhibition [12]: inactive
- inhibition [13]: inactive
- inhibition [14]: inactive
- inhibition [15]: inactive
- inhibition [16]: inactive
- inhibition [17]: inactive
- inhibition [18]: inactive
- inhibition [19]: inactive
- inhibition [20]: inactive
- inhibition [21]: inactive
- inhibition [22]: inactive
- inhibition [23]: inactive
- inhibition [24]: inactive
- inhibition [25]: inactive
- inhibition [26]: inactive
- inhibition [27]: inactive
- inhibition [28]: inactive
- inhibition [29]: inactive
- half-life [30]: 58 h
- Activity [31]: Non-toxic
- Activity (HeLa [32]): inactive
- Activity (U2OS): inactive
- Activity (A549): inactive
- Activity [33]: Non-toxic
- Activity (HeLa [34]): inactive
- Activity (MDA-MB-231): inactive
- Activity (HCT-116): inactive
- Activity (UOK 262): inactive
- Activity (NCI-H358): inactive

— ChEMBL document CHEMBL3779767, “Identification of potent and selective MTH1 inhibitors” (Bioorg Med Chem Lett, 2016)
